What was measured:
HCT-116 [1] = assay: Antiproliferative activity against human HCT116 cells expressing wild type p53 after 48 hrs by MTT assay; conditions: HCT-116, 48 h
HCT-116 [2] = assay: Antiproliferative activity against p53-deficient human HCT116 cells after 48 hrs by MTT assay; conditions: HCT-116, 48 h
A549 = assay: Antiproliferative activity against human A549 cells after 48 hrs by MTT assay; conditions: A549, 48 h
MCF7 = assay: Antiproliferative activity against human MCF7 cells after 48 hrs by MTT assay; conditions: MCF7, 48 h
Mus musculus [3] = assay: Toxicity in BALB/c mouse allografted with mouse CT26 cells assessed as body weight at 50 mg/kg, ip qd administered for 10 days (reference value: 19.45 gm); type: organism-based; parameters: dose 50 mg/kg, route intraperitoneal; conditions: in vivo, 240 h
CT26 = assay: Antitumor activity against mouse CT26 cells allografted in ip dosed BALB/c mouse assessed as tumor growth inhibition administered qd for 10 days; type: functional, organism-based
Summary of the method: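 CT26 cell suspension implanted s.c. in right axilla of BALB/c mice; randomised 10/group. Dosing i.p. once daily for 10 days, starting 24 h after implantation; vehicle and blank control groups. Mice sacrificed 24 h after last dose, tumours excised and weighed; inhibition = (A–B)/A×100%, A and B mean tumour weights of control and treated groups.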

HCT-116 [4] = assay: Induction of p21 expression in human HCT116 cells after 48 hrs by Western blotting analysis; type: functional, cell-based
Summary of the method: (§1)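 p53 wild-type HCT116 cells exposed to a range of concentrations for 48 h, lysed in Tris/NaCl/Triton X-100 buffer with protease inhibitors. Protein assayed by Bio-Rad method, separated by SDS-PAGE, transferred to PVDF, blocked in 5% non-fat milk. Primary antibody 2 h at room temperature, peroxidase secondary, ECL detection; beta-actin as loading control.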

HCT-116 [5] = assay: Induction of p53 expression in human HCT116 cells after 48 hrs by Western blotting analysis; type: functional, cell-based; summary of the method: as §1
HCT-116 [6] = assay: Induction of MDM2 expression in human HCT116 cells after 48 hrs by Western blotting analysis; type: functional, cell-based; summary of the method: as §1
HCT-116 [7] = assay: Induction of apoptosis in human HCT116 cells after 48 hrs by propidium iodide staining-based flow cytometry; type: functional, cell-based
Summary of the method: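 HCT116 cells seeded at 2×10^5/well, grown 48 h, then exposed to compound for 48 h. Cells fixed overnight in 70% ice-cold ethanol, treated with RNase A (100 µg/ml, 30 min, room temperature), stained with propidium iodide (50 µg/mL final). Analysed by flow cytometry.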

Mus musculus [8] = assay: Toxicity in BALB/c mouse assessed as death at 500 mg/kg, ip up to 8 days; type: organism-based; parameters: dose 500 mg/kg, route intraperitoneal; conditions: in vivo, 192 h
Summary of the method: (§2)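 BALB/c mice randomised into two groups of 10; single intraperitoneal dose of 500 or 1000 mg/kg in 10% DMSO. Animals monitored for death and visible signs of toxicity over 8 days.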

Mus musculus [9] = assay: Toxicity in BALB/c mouse assessed as visible side effect at 500 mg/kg, ip up to 8 days; type: organism-based; parameters: dose 500 mg/kg, route intraperitoneal; conditions: in vivo, 192 h; summary of the method: as §2
Mus musculus [10] = assay: Toxicity in BALB/c mouse assessed as death at 1000 mg/kg, ip after 24 hrs; type: organism-based; parameters: dose 1000 mg/kg, route intraperitoneal; conditions: in vivo; summary of the method: as §2
Mus musculus [11] = assay: Toxicity in BALB/c mouse allografted with mouse CT26 cells assessed as body weight at 100 mg/kg, ip qd administered for 10 days (reference value: 19.45 gm); type: organism-based; parameters: dose 100 mg/kg, route intraperitoneal; conditions: in vivo, 240 h
HCT-116 [12] = assay: […] in human HCT116 cells assessed as accumulation at G1 phase at 50 uM after 48 hrs by propidium iodide staining-based flow cytometry (reference value: 62.5%); type: functional
Summary of the method: (§3)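 HCT116 (wild-type p53) seeded at 2×10^5 cells/well, cultured 48 h, then treated with compound for 48 h. Washed in cold PBS, fixed overnight in 70% ice-cold ethanol, RNase A (100 µg/ml) 30 min at room temperature, stained with propidium iodide (50 µg/mL final). Cell cycle distribution by flow cytometry.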

HCT-116 [13] = assay: […] in human HCT116 cells assessed as accumulation at S phase at 50 uM after 48 hrs by propidium iodide staining-based flow cytometry (reference value: 24.8%); type: functional; summary of the method: as §3

COc1ccc(/C=C2/C(=O)Nc3ccc(F)cc32)c(-c2ccc(Cl)cc2)c1
GI50 (HCT-116 [1]): 15.3 µM
GI50 (HCT-116 [2]): 27.3 µM
GI50 (A549): 58.8 µM
GI50 (MCF7): > 100 µM

COc1cccc(/C=C2/C(=O)Nc3cc(Cl)ccc32)c1-c1ccc(C#N)cc1
GI50 (HCT-116 [1]): 48.3 µM
GI50 (HCT-116 [2]): 110 µM
GI50 (A549): 81.6 µM
GI50 (MCF7): > 100 µM

COc1ccc(/C=C2/C(=O)Nc3cc(F)ccc32)c(-c2ccc(C#N)cc2)c1
GI50 (HCT-116 [1]): 17.1 µM
GI50 (HCT-116 [2]): 109 µM
GI50 (A549): > 100 µM
GI50 (MCF7): > 100 µM

CC(C)Oc1ccc(/C=C2/C(=O)Nc3cc(Cl)ccc32)c(OC(C)C)c1
GI50 (HCT-116 [1]): 23.4 µM
GI50 (HCT-116 [2]): 42 µM
GI50 (A549): 30.4 µM
GI50 (MCF7): 42.9 µM

CC(C)Oc1ccc(/C=C2/C(=O)Nc3ccc(Cl)cc32)c(OC(C)C)c1
GI50 (HCT-116 [1]): 29.7 µM
GI50 (HCT-116 [2]): 37.7 µM
GI50 (A549): 42.6 µM
GI50 (MCF7): 55.7 µM

COc1ccc(/C=C2/C(=O)Nc3ccccc32)c(OC)c1
Activity (Mus musculus [3]): 18.95 g
TGI (CT26): Dose-dependent effect
GI50 (HCT-116 [1]): 13.4 µM
GI50 (HCT-116 [2]): 28.1 µM
GI50 (A549): 52.5 µM
GI50 (MCF7): 54.1 µM
Activity (HCT-116 [4]): Dose-dependent effect
Activity (HCT-116 [5]): Dose-dependent effect
Activity (HCT-116 [6]): Dose-dependent effect
Activity (HCT-116 [7]): Dose-dependent effect
Activity (Mus musculus [8]): Non-toxic
Activity (Mus musculus [9]): Non-toxic
Activity (Mus musculus [10]): Toxic
Activity (Mus musculus [11]): 18.91 g

COc1ccc(/C=C2/C(=O)Nc3cc(F)ccc32)c(OC)c1
GI50 (HCT-116 [1]): 26.9 µM
GI50 (HCT-116 [2]): 65.5 µM
GI50 (A549): > 100 µM
GI50 (MCF7): 88.4 µM

COc1ccc(/C=C2/C(=O)Nc3ccc(Cl)cc32)c(-c2ccc(Cl)cc2)c1
GI50 (HCT-116 [1]): 32.2 µM
GI50 (HCT-116 [2]): 135 µM
GI50 (A549): 86.7 µM
GI50 (MCF7): > 100 µM

COc1ccc(/C=C2/C(=O)Nc3ccc(Cl)cc32)c(-c2ccc(C#N)cc2)c1
GI50 (HCT-116 [1]): 27.1 µM
GI50 (HCT-116 [2]): 124 µM
GI50 (A549): > 100 µM
GI50 (MCF7): > 100 µM

COc1ccc(/C=C2/C(=O)Nc3ccc(Cl)cc32)c(Br)c1
GI50 (HCT-116 [1]): 53.4 µM
GI50 (HCT-116 [2]): 115 µM
GI50 (A549): > 100 µM
GI50 (MCF7): > 100 µM

COc1ccc(/C=C2/C(=O)Nc3ccc(Cl)cc32)c(OC)c1
GI50 (HCT-116 [1]): 49.2 µM
GI50 (HCT-116 [2]): 126 µM
GI50 (A549): > 100 µM
GI50 (MCF7): > 100 µM

COc1ccc(C2=N[C@@H](c3ccc(Cl)cc3)[C@@H](c3ccc(Cl)cc3)N2C(=O)N2CCNC(=O)C2)c(OC(C)C)c1 [NUTLIN-3]
GI50 (HCT-116 [1]): 32.1 µM
GI50 (HCT-116 [2]): 55.7 µM
GI50 (A549): 47.6 µM
GI50 (MCF7): 48.7 µM
Activity (HCT-116 [7]): Dose-dependent effect
Activity (HCT-116 [12]): 53%
Activity (HCT-116 [13]): 8.7%

CCCOc1ccc(/C=C2/C(=O)Nc3ccccc32)c(OCCC)c1
GI50 (HCT-116 [1]): 14.4 µM
GI50 (HCT-116 [2]): 21.3 µM
GI50 (A549): 42.4 µM
GI50 (MCF7): 54 µM

CCCOc1ccc(/C=C2/C(=O)Nc3ccc(Cl)cc32)c(OCCC)c1
GI50 (HCT-116 [1]): 21 µM
GI50 (HCT-116 [2]): 26.1 µM
GI50 (A549): 30.2 µM
GI50 (MCF7): 58.4 µM

— ChEMBL document CHEMBL3259813, “Design, synthesis and in vitro and in vivo antitumour activity of 3-benzylideneindolin-2-one derivatives, a novel class of small-molecule inhibitors of the MDM2-p53 interaction” (Eur J Med Chem, 2014)
